Source: PubChem BioAssay (ICCB-Longwood Screening Facility, Harvard Medical School)
Hits are enriched below; roughly 0.3% of the tested compounds scored in any of these assays.
Ab BasE inh: BasE siderophore enzyme inhibitors, primary screen, biochemical, Acinetobacter baumannii ATCC 17978, fluorescence polarization; purified BasE, fluorescence polarization binding displacement; inhibition, % (test concentration not listed); hit rate 0.1% among 84,000; in the data active means inhibition above about 25%, passing the limit was not always enough;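 further: 0% = negative plate control signal and 100% = positive plate control signal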
KSHV LANA nucl: inhibitors of KSHV LANA-nucleosome binding, primary screen, biochemical, fluorescence polarization, FITC-LANA1-23, chicken nucleosomes | hit rate 0.3% among 51,000 | z-score (test concentration not listed) | FITC-LANA1-23 / chicken nucleosome fluorescence polarization; stronger effect = lower value;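 active means both repeat wells score below -2 in polarization z-score versus plate sample wells, excluding overly bright wells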
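Material: Purified chicken nucleosomes with FITC-labelled LANA N-terminal peptide (1-23) | Reagent: 50 nM FITC-LANA1-23 probe | Medium: TEN-BT buffer, pH 7.5 | Times: 10–45 min incubation at room temperature | Detection: Fluorescence polarization | Replication: Duplicates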
* = called active by the depositor; / = not tested or not shown; ! = not confirmed by another sample.

SMILES | Ab BasE inh | KSHV LANA nucl
COc1cc2c(c(OC)c1OC)-c1ccc(O)c(=O)cc1C(N)CC2 (stereo not drawn) | 0.1 | -0.556
CCOc1cc(C=C2C(=O)N(C)C(=S)N(C)C2=O)ccc1OC(C)C(=O)O (stereo not drawn) | 2.5 | 0.223
C1=C(c2cccnc2)Nc2ncnn2C1c1cccs1 (stereo not drawn) | 21.2 | -8.79*
CC[C@@]1(O)C(=O)OCc2c1cc1n(c2=O)Cc2cc3ccccc3nc2-1 | -3.3 | 0.0175
COc1ccc(C2N3CCCN23)cc1 (stereo not drawn) | 0.9 | -0.88
CC[C@@]1(O)C(=O)OCc2c1cc1n(c2=O)Cc2cc3c(O)cccc3nc2-1 | 9.0 | -3.07*!
N#Cc1c(N)[n+]([O-])c2ccccc2[n+]1[O-] | 1.4 | -8.29*
C=CCNC(=O)c1c(N)n(Cc2ccc(OC)cc2)c2nc3ccccc3nc12 | -4.7 | /
C[C@@]12C[C@H](O)CCN1CCc1ccccc12 | 5.7 | -2.38*
O=C(c1ccc(Cl)c(Cl)c1)C12CN3CN(CN(C3)C1)C2 | -0.3 | 0.716
C=CCN1C(=O)/C(=C/c2ccco2)C(=O)NC1=S | 8.9 | 0.374
CSc1nc2nc(C)c(CC(=O)N3CCN(Cc4ccc5c(c4)OCO5)CC3)c(C)n2n1 | 3.0 | /
CCn1cc(C=C2C(=O)NC(=O)NC2=O)c2ccccc21 | 1.9 | -3.24*
CCCc1c(C)nc(SCc2c(F)cccc2Cl)nc1OC(=O)N(C)C | / | 0.519
COc1ccc(C2(O)CC3CCC(C2)N3)cc1 (stereo not drawn) | -0.6 | -0.796
CN(C)C(=O)Oc1ccc(Br)cc1C(=O)Nc1ccc(F)cc1F | / | 0.013
O=C1NC(=O)C(=Cc2cn(Cc3ccccc3)c3ccccc23)C(=O)N1 | 3.4 | /
CC12NC(=O)CN1CCc1ccccc12 (stereo not drawn) | 4.8 | -0.107
CC(C)c1ccccc1N=C1SCCN1C | 1.4 | /
CN1C(=O)/C(=C/c2ccc(I)o2)C(=O)NC1=S | 40.8* | 0.567
Cc1ccc(C(=O)CN2CCCC(C)C2)cc1 (stereo not drawn) | 0.8 | /
CCOc1cc(C=C2C(=O)NC(=O)NC2=O)cc(Cl)c1O | 0.8 | -2.4*
CC[n+]1c(-c2ccccc2)c2cc(N)ccc2c2ccc(N)cc21 | 3.8 | -6.03*
O=c1c2ccccc2ncn1CN1CC=C(c2ccccc2)CC1 | 0.8 | /
